# Published values pooled from the literature.
# Route: oral
Structure (SMILES),species,medium,dose,time,notes,concentration
COc1ccc2c(=O)n(C)c(-c3ccccc3)nc2c1,male Sprague-Dawley rat,spleen,30 mg/kg,4 h,,6.13 ng/mL
COc1cccc(-c2n[nH]c(SCc3ccccn3)n2)c1OC,male Sprague-Dawley rat,plasma,10 mg/kg,1 h,single dose,10400 ng/mL
COc1nc(-c2cc(C)c(N[C@@H](C)c3cc(F)cc(F)c3)nn2)ccc1-n1cnc(C)c1,male Sprague-Dawley rat,CSF,25 mg/kg,4 h,"multiple doses, once daily",76.6 ng/mL
CCOC(=O)[C@@]12C[C@@H]1[C@@H](n1ccc3c(NC)nc(C#Cc4ccc(Cl)s4)nc31)[C@H](O)[C@@H]2O,male Sprague-Dawley rat,plasma,1 mg/kg,1 h,,9.55 ng/mL
Cc1noc(C)c1Cn1cc(N2C(=O)N(Cc3cccc(O)c3)C(C)(C)C2=O)cn1,male Sprague-Dawley rat,plasma,100 mg/kg,2 h,single dose,3.8 ng/mL
Cc1ccc(-c2cc(C(F)(F)F)nn2-c2ccc(S(N)(=O)=O)cc2)cc1,male Sprague-Dawley rat,blood,20 mg/kg,8 h,,11.1 µM
CCc1cc(-c2noc(-c3cc(OC)nc(C4CCCC4)c3)n2)cc(C)c1OC[C@@H](O)CO,Wistar rat,plasma,0.3 mg/kg,6 h,single dose,12.7 ng/mL
Cc1noc(C)c1Cn1cc(N2C(=O)CN(Cc3cccc(O)c3)C2=O)cn1,male Sprague-Dawley rat,plasma,10 mg/kg,1 h,,8.29 ng/mL
